Screening data deposited in PubChem by several laboratories.
HSF1 inh – HSF1 inhibitors in luciferase reporter cells, primary screen, cell-based, NIH3T3, luminescence | NIH3T3-HGL HSE-luciferase, MG132-induced, luminescence 8 h; hits give low values | hit rate 0.77% among 300,000 | activity change, negative = inhibition, % at 7.5 µM (by protocol);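 active = more than half of replicate wells show activity change below -50%, luminescence cut by over half; inconclusive = some wells, but at most half, below -50%; inactive = no replicate well below -50%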;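 also: luciferase reports HSF-1 transcriptional activity via heat shock element; 0% = median of DMSO wells and -100% = zero luminescence signal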
HSP90 refold inh – HSP90 inhibitors, primary screen, cell lysate, luminescence | AID 1789, 2009 | hit rate 0.91% among 290,000 | inhibition, % at 5.6 µM | Rabbit reticulocyte lysate, luciferase refolding luminescence, 3 h;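 active = inhibition above the screen-wide mean plus 3 SD, computed separately per campaign, cut at about 16% in these data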;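 also: 0% = DMSO wells and 100% = 60 µM geldanamycin wells; inhibitors lower the luminescence because luciferase stays unfolded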
Hep lipid drop – inhibitors of hepatocyte lipid droplet formation, primary screen, imaging, high-throughput imaging, BODIPY stain | AML12 mouse hepatocytes, oleate lipid droplets | inhibition, % at 6.5 µM | hit rate 0.4% among 240,000;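 active = lipid droplet intensity inhibited by at least 50%, with more than 500 cells counted; inconclusive = wells with under 300 cells, treated as cytotoxic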
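Material – AML12 mouse liver cells · Also added – oleate loading, 100 µM · Compound dosing – 6.5 µM single-point dosing · Times – overnight treatment with compound plus oleate · Measured by – fluorescence imaging, 20x objective, two fields per well · Read-out – percent inhibition of filter-corrected integrated lipid droplet intensity per well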
NS3 helicase inh – inhibitors of HCV NS3 helicase, primary screen, biochemical, Cy5 molecular beacon fluorescence. NS3 helicase DNA unwinding. Hepatitis C virus NS3 helicase. hit rate 0.56% among 290,000. inhibition, % at 10.9 µM;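 active = inhibition above the mean of all tested compounds plus 3 SD, set per campaign, cut at about 35% in these data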;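 also: 0% = DMSO wells and 100% = thioflavine S control wells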
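System: HCV NS3 helicase fragment; control set: DMSO and thioflavine S; technique: Cy5 fluorescence at 0 and 60 min, beacon hairpin quenching; reagent: beacon DNA duplex substrate plus ATP; replicates: singlicate; schedule: 1 h reaction at 25 °C, ATP-initiated; medium: MOPS buffer pH 6.5 with MgCl2, DTT, Tween20, BSA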
HSF1 activator – HSF-1 activators, primary screen, NIH3T3-HGL cells, MG132 stress, luminescence, single point; NIH3T3-HGL HSF-1 luciferase reporter, 8 h; 100% = twice DMSO control signal; activation, % at 9 µM; hit rate 1.7% among 300,000; AID 504408, 2011;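 active = mean replicate activation of at least 50% with a set share of replicates each reaching 50%; inconclusive = only one of those two conditions met; inactive = mean below 50% and too few replicates reaching it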;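 also: 0% = median of the neutral control wells and 100% = twice that signal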
HSP90 inh confirm – HSP90 inhibitors, confirmation, cell lysate, luminescence | shares compounds with HSP90 refold inh | rabbit reticulocyte lysate, luciferase refolding luminescence, 3 h | inhibition, % at 5.9 µM | hit rate 64% among 2,300 | AID 1846, 2009; in the data active = inhibition above about 18%;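 also: 0% = vehicle wells and 100% = reference inhibitor wells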
FLuc counter – firefly luciferase inhibitors, HSP90 counter-screen, confirmation, artefact control for HSP90 inhibitor project, biochemical, luminescence, triplicate; purified native firefly luciferase; hit rate 48% among 2,300; shares compounds with HSP90 refold inh; inhibition, % at 5.9 µM; AID 1847, 2009;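 active = inhibition above the mean inhibition of all tested sample wells plus 3 SD, cut at about 10% in these data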;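 also: 0% = DMSO with luciferase and 100% = wells lacking luciferase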
Target sequence (P08659 whole entry, looked up): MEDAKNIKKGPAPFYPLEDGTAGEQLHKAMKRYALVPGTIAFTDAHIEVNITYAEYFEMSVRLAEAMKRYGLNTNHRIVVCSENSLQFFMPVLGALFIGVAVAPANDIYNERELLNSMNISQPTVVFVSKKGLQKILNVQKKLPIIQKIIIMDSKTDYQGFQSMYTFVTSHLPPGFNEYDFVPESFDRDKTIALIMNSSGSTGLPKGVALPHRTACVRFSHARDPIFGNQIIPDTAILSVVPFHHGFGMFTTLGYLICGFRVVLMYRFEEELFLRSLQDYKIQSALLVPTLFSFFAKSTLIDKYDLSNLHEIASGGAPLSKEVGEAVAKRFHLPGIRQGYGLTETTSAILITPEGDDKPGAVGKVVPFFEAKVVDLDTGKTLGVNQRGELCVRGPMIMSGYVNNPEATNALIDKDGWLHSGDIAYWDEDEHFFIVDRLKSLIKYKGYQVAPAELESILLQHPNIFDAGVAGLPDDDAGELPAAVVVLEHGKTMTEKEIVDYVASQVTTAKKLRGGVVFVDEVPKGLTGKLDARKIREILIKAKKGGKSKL
NS3 hel confirm – HCV NS3 helicase inhibitors, retest, confirmation, biochemical, Cy5 molecular beacon fluorescence, triplicate. shares compounds with NS3 helicase inh. NS3 helicase DNA unwinding. inhibition, % at 10.9 µM. hit rate 31% among 1,600;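 active = inhibition above the mean of all tested compounds plus 3 SD, cutoff set per campaign, cut at about 36% in these data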
FID counter trip – compounds displacing fluorescent DNA intercalator, artefact control for HCV NS3 helicase inhibitor project, biochemical, FID fluorescence, triplicate. AID 1945, 2009. DNA fluorescent intercalator displacement. hit rate 4% among 1,600. shares compounds with NS3 helicase inh. inhibition, % at 7.9 µM; in the data active = inhibition above about 37%;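 also: 0% = vehicle and 100% = reference compound; higher means more displacement of ethidium bromide from the DNA hairpin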
Starred values were filed as active, the others as inactive; ? = inconclusive; . = not tested or not shown. An excerpt weighted towards active compounds, which were near 3.8% of everything screened.

SMILES | HSF1 inh | HSP90 refold inh | Hep lipid drop | NS3 helicase inh | HSF1 activator | HSP90 inh confirm | FLuc counter | others
O=C(O)c1cccc(NC(=S)NC(=O)c2ccc3ccccc3c2)c1 | -71* | 64* | -4 | 41* | -75 | 71* | 49* | NS3 hel confirm=58*;FID counter trip=-7
O=C(O)c1ccc(CSc2nnc(-c3ccccc3Br)o2)cc1 | 2 | 0 | -7 | 15 | 3 | . | .
COc1ccc(N(C)S(=O)(=O)c2cccc(C(=O)Nc3nnc(C4CC4)s3)c2)cc1 | -39 | -1 | -10 | -5 | -52 | . | .
S=C(NCCc1ccccn1)NC1CCCCC1 | 8 | 23* | 26 | 1 | 27 | 1 | -11
Cc1[nH]n(-c2ccccc2)c(=O)c1C(c1cccc([N+](=O)[O-])c1O)c1c(C)[nH]n(-c2ccccc2)c1=O | 4 | 24* | 3 | 13 | -1 | -10 | -4
CC1(C)c2cc(Cl)ccc2-n2c1cc(O)c(-c1ccccc1)c2=O | -9 | 0 | -23 | 14 | -5 | . | .
N#CCCN(Cc1cccnc1)C(=S)NCc1ccco1 | . | 61* | 1 | 1 | . | 4 | 1
Cc1c(C(=O)O)cccc1-c1ccc(/C=C2\SC(=O)NC2=O)o1 | -10 | 29* | 2 | 45* | 2 | 39* | 17* | NS3 hel confirm=-20;FID counter trip=5
CS(=O)(=O)c1nc(S(=O)(=O)c2ccc(Cl)cc2)c(NCCCn2ccnc2)s1 | 6 | 3 | -22 | 1 | 19 | . | .
CCOc1ccc2[nH]c(=O)c(CN(CCN3CCCC3)C(=S)Nc3ccccc3OC)cc2c1 | -1 | -2 | -6 | -16 | -6 | . | .
CCOc1ccc(/C=C/C(=O)Oc2ccccc2)cc1 | 4 | -4 | 24 | 3 | 18 | . | .
Cc1cccc(NC(=O)c2ccc3c(Cl)c4c(nc3c2)CCCC4)n1 | -41 | 17* | 9 | -6 | -44 | 58* | 47*
Cc1ccc(C(=O)Nc2ccc3c(c2)OCO3)cc1 | 8 | 66* | 7 | 38* | 25 | 52* | 38* | NS3 hel confirm=-18;FID counter trip=1
CS(=O)(=O)c1ccc2nc(NC(=O)Nc3ccccc3F)sc2c1 | 11 | 18* | 2 | -11 | 30 | 18* | -2
COc1cc(/C=C/[N+](=O)[O-])ccc1OCc1cccc(C(=O)O)c1 | -14 | 63* | 1 | 36* | -23 | 51* | 2 | NS3 hel confirm=69*;FID counter trip=-14
CN=c1scc(-c2cccs2)n1/N=C/c1ccc(O)c(O)c1O | ? | 24* | 18 | 54* | -51 | 87* | 78* | NS3 hel confirm=-8;FID counter trip=13
CCOc1cc(N2CCOCC2)c(OCC)cc1NC(=S)NCCCOC | -19 | -1 | -4 | -1 | -25 | . | .
CN(CC(=O)Nc1c(Cl)cccc1Cl)C(=O)c1cc2ccccc2cc1O | 0 | . | . | . | -6 | . | .
O=C(Nc1nc(-c2cccs2)c(-c2cccs2)s1)C1(c2ccccc2)CC1 | 1 | -3 | -24 | 2 | 4 | . | .
CCOC(=O)C1CCN(c2ccc(-c3cccs3)nn2)CC1 | 8 | 27* | -5 | -2 | 15 | 34* | 38*
C=COC(=O)CSc1nc(-c2cccs2)ccc1C#N | . | 33* | . | 48* | . | -3 | -13 | NS3 hel confirm=-13;FID counter trip=6
CSc1sc(C(=O)NNC(C)=O)c2c1C=CCC2 | 1 | 5 | -6 | 10 | -3 | . | .
O=C(O)/C=C/c1ccc2ccccc2n1 | -2 | 0 | 0 | -5 | -6 | . | .
COCCn1c(N)c(N(Cc2ccccc2)C(=O)CSCC(=O)Nc2ccc(C)cc2)c(=O)[nH]c1=O | 6 | . | . | . | -5 | . | .
